Test results as given in publication PMC10084868 (International Journal of Nanomedicine, 2023).

How the values were obtained:
zebrafish haematopoiesis = assay: Haemoglobin; assay type: in vivo; settings: zebrafish embryos; F1 starting from 0.4 µg/mL; haemoglobin staining and video
How it was run: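 Shield-stage embryos were exposed to the formulation at 0.4 µg/mL and raised to the 20-somite stage, then given 0.003% (final) phenylthiourea to block pigmentation. They were then rinsed and fixed in 4% paraformaldehyde.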

[1] = powdered drugs, reported previously; cited from earlier work
[2] = humans; cited from earlier work

Row | Structure (SMILES) | effect on blood circulation / haematopoiesis (zebrafish haematopoiesis) | dissolution rate (release) of powdered drug [1] | increase of bioavailability of CUR with concomitant PP vs CUR alone [2] [%]
1 | O=C(/C=C/C=C/c1ccc2c(c1)OCO2)N1CCCCC1 [PP, Piperine] | did not affect haematopoiesis | less than 20% | 
2 | COc1cc(/C=C/C(=O)CC(=O)/C=C/c2ccc(O)c(OC)c2)ccc1O [CUR, Curcumin] | did not affect haematopoiesis | less than 20% | 2000
